Source: ChEMBL document CHEMBL1147211, “Synthetic N-pyridinyl(methyl)-indol-3-ylpropanamides as new potential immunosuppressive agents” (Eur J Med Chem, 2007)
Calls of active or inactive are those of the source. No cut-off for these calls is given here.

Assays:
Splenocyte [1] = assay: (§1) Antiproliferative activity against ConA-stimulated mouse splenocytes at 90 uM after 72 hrs by MTT assay; assay type: functional
Method in brief: (§2)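 Spleens pooled from two 8-week-old female C57BL/6 mice were homogenized in HBSS, and red cells were lysed with 20 mM Tris-HCl/140 mM NH4Cl. Cells were seeded at 1.5×10^5/well and stimulated with 1 ug/mL ConA plus compound in complete RPMI with 50 µM mercaptoethanol, at 37 °C and 5% CO2 for 72 h. Read-out was MTT for 4 h and OD at 570 nm, in sextuplicate. Inhibition was calculated as (OD control − OD treated)/OD control × 100.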

Splenocyte [2] = assay: (§3) Antiproliferative activity against ConA-stimulated mouse splenocytes at 30 uM after 72 hrs by MTT assay; assay type: functional; method in brief: as §2
Mus musculus = assay: Inhibition of DTH foot-pad swelling in orally dosed BALB/C mouse after 5 days; assay type: functional
Method in brief: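 Female BALB/c mice, 8–9 weeks old and five per group, were primed i.v. with 5×10^6 SRBC in PBS. Compound in olive oil was given orally once daily for five days, from priming until challenge. On day 4, 3–4×10^8 SRBC were injected into the right hind footpad and PBS into the left. Footpad swelling difference was measured 24 h later, and inhibition was expressed relative to control mice.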

[3] = Cytotoxicity assessed as cell viability of ConA-stimulated mouse splenocytes at 100 uM after 48 hrs by MTT assay
[4] = Antiproliferative activity against PHA-stimulated human peripheral blood lymphocytes assessed as [3H]thymidine uptake after 48 hrs; assay type: functional; conditions: PBL
Method in brief: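 Human PBL from healthy donors were isolated by Ficoll-Hypaque and seeded at 1×10^5/well. They were stimulated with 0.3 µg/mL PHA plus compound (6.25–100 µM; DMSO stock diluted in complete RPMI) at 37 °C and 5% CO2 for 48 h. [3H]thymidine (1 µCi/well) was added for the last 6–8 h, and uptake was counted by beta counter, in sextuplicate. Values are mean ± SEM of three independent experiments.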

Splenocyte [5] = assay: Inhibition of mitogen dependent T cell proliferation in mouse splenocytes; assay type: functional, cell-based; method in brief: as §2
[6] = as §1; assay type: functional; conditions: Splenocyte; method in brief: as §2
[7] = as §3; assay type: functional; conditions: Splenocyte; method in brief: as §2

Row | Compound | Activity (Splenocyte [1]) | Activity (Splenocyte [2]) | inhibition at 90 µM [6] [%] | inhibition at 30 µM [7] [%] | other results
1 | O=C(CCc1cn(Cc2ccc(Cl)cc2)c2ccc(Cl)cc12)NCc1cccnc1 | inactive | inactive | – | – | –
2 | O=C(CCc1cn(Cc2ccc(Cl)cc2)c2ccccc12)Nc1ccncc1 | – | – | 87 | 19 | Inhibition (Mus musculus): 69%; Cell viability [3]: 95%; IC50 [4]: 25 µM; IC50 (Splenocyte [5]): 17 µM
3 | Cc1cc(C)nc(NC(=O)CCc2cn(Cc3ccc(Cl)cc3)c3ccccc23)c1 | inactive | inactive | – | – | –
4 | O=C(CCc1c[nH]c2ccccc12)NCc1cccnc1 | – | – | 38 | 38 | –
5 | Cc1cc(C)nc(NC(=O)CCc2cn(Cc3ccccc3)c3ccccc23)c1 | inactive | inactive | – | – | –
6 | O=C(CCc1c[nH]c2ccccc12)Nc1ccncc1 | inactive | inactive | – | – | –
7 | O=C(CCc1cn(Cc2ccccc2)c2ccccc12)NCc1cccnc1 | – | – | 38 | 20 | –
8 | Cc1cc(C)nc(NC(=O)CCc2c[nH]c3ccccc23)c1 | – | – | 76 | 22 | –
9 | Cc1cc(C)nc(NC(=O)CCc2cn(Cc3ccc(Cl)cc3)c3ccc(Cl)cc23)c1 | inactive | inactive | – | – | –
10 | Cn1cc(CCC(=O)NCc2cccnc2)c2cc(Cl)ccc21 | – | – | 37 | 22 | –
11 | Cn1cc(CCC(=O)Nc2ccncc2)c2cc(Cl)ccc21 | inactive | inactive | – | – | –
12 | O=C(CCc1cn(Cc2ccccc2)c2ccccc12)Nc1ccncc1 | inactive | inactive | – | – | –
13 | O=C(CCc1cn(Cc2ccc(Cl)cc2)c2ccccc12)NCc1cccnc1 | – | – | 55 | 27 | –
